# Assay outcomes from PubChem BioAssay.
# GRK2 aptamer HTS = inhibitors of human GRK2 displacing RNA aptamer | bead flow cytometry, FAM-aptamer displacement from GRK2 | inhibition of aptamer binding, % at 10 µM | AID 488847 | P25098 | 330,000 compounds, 0.59% hits;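 active = inhibition of aptamer binding above 40%, roughly 3 SD of noise, on plates passing a quality check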;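 also: median bead fluorescence of bound FAM aptamer so fluorescent compounds give negative values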
# Target sequence (P25098 whole entry, looked up): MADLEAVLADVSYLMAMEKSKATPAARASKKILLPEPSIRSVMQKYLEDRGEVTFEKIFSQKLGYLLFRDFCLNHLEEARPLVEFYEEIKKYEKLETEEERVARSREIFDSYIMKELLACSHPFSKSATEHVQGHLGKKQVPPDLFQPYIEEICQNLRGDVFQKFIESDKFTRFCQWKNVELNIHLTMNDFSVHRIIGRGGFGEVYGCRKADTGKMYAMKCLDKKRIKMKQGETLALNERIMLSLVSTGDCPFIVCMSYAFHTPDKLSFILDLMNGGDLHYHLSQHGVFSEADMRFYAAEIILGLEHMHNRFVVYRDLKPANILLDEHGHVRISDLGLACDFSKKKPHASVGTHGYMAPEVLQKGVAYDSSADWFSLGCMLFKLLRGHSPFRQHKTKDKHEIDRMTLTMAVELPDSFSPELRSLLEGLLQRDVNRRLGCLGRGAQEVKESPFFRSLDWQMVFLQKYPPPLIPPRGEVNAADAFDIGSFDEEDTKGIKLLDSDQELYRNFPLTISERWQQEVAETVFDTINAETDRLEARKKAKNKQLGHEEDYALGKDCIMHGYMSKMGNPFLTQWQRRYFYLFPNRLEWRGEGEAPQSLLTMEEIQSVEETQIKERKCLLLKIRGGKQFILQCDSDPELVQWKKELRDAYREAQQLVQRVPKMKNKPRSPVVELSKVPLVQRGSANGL
# Rce1 inh = blocks yeast Ras-converting enzyme. Q03530. yeast membranes, quenched prenylated peptide cleavage fluorescence. 290,000 compounds, 0.27% hits. calls only;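 active = fall in fluorescence gain of 50% or more versus controls, with final raw signal at or below 3038400; inconclusive = same 50% fall but final raw signal above 3038400; inactive = fall in fluorescence gain under 50%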;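 also: plate controls were neutral control wells for no effect and wells lacking membranes for full effect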
# T cell HTS = T cell immune modulators affecting CD8 T cell-vesicle binding; 2C CD8+ T cell-vesicle binding, flow cytometry; active compounds read low; response (vesicle binding), % at 7 µM; 330,000 compounds, 0.068% hits;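 active = response, share of CD8 T cells binding vesicles, and their 90th percentile fluorescence all below set limits, cut at about 80% in these data, passing the limit was not always enough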;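 also: values below 100% mean blocked vesicle binding to the CD8+ T cells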
#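 Also added: QL9-peptide-loaded Drosophila micro-vesicles bearing Ld, ICAM-1 and B7-1; Test system: purified 2C TCR transgenic mouse naive CD8+ T cells; Measured by: cytometric PE anti-B7-1 and Alexa647 anti-CD8 signals after 1% paraformaldehyde fixation; Timing: binding step 1.5 h, 37 °C, antibody labelling 20 min, ice.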
# SKN-1 block = blocks SKN-1 activity in C. elegans; C. elegans VP596 Pgst-4::GFP/RFP ratio, acrylamide-induced, 24 h; inhibition, % at 21.8 µM; 360,000 compounds, 0.49% hits; AID 624304;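 active = interference check ratio from 0.5 to 1.5 plus GFP to RFP signal ratio inhibition reaching or exceeding a fixed threshold, cut at about 30% in these data, passing the limit was not always enough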
# Myeloid diff 2 = compounds promoting myeloid differentiation. AID 624256. ER-HoxA9 myeloid progenitors, lysozyme-GFP differentiation, flow cytometry. 360,000 compounds, 1% hits. calls only at 10 µM;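 active = normalized GFP-positive differentiation at or above the plate's own cutoff, the solvent-only control mean plus 3 SD; inconclusive = no clear call, values can overlap the other calls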;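 also: cells exposed to compound for four days before flow analysis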
# Rin1 Abl inh = human Rin1-Abl interaction inhibition; 360,000 compounds, 0.4% hits; AID 588664; P00519+Q13671; inhibition, % at 7.35 µM; TR-FRET Rin1/Abl binding, biochemical; in the data active = inhibition above about 5%, passing the limit was not always enough
# Myeloid diff CP1 = promotes myeloid progenitor differentiation; shares compounds with Myeloid diff 2; ER-HoxA9 myeloid progenitors, GFP/Mac1 double-positive flow; calls only; 2,300 compounds, 2% hits; AID 651706;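 active = share of green or green-and-red cells above 9 and 9% in run 1 or 4 and 3% in run 2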
# GFP autofluor = flagged as fluorescent in myeloid differentiation counter-screen; shares compounds with Myeloid diff 2; ER-HoxA9 myeloid progenitors, no estrogen, GFP autofluorescence flow cytometry; vehicle wells 0%, positive control 100%; fluorescence response, % (test concentration not listed); 2,300 compounds, 7.4% hits; AID 651707;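 active = over 5% cells positive for green fluorescent reporter, or over 2% positive for both it and APC stain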;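 also: range taken on the double positive population between DMSO and positive control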
# * marks the source's active call; other numbers are inactive results; i = inactive; ? = inconclusive; · = not tested or not shown; + = active, no number. Compounds with a hit are over-represented: about 2.6% of the library has one in this group of screens.
SMILES,GRK2 aptamer HTS,Rce1 inh,T cell HTS,SKN-1 block,Myeloid diff 2,Rin1 Abl inh,Myeloid diff CP1,GFP autofluor
O=C(CC[C@H]1O[C@@H](n2ccc(=O)[nH]c2=O)[C@H](O)[C@@H]1O)NCc1ccc2c(c1)OCO2,·,·,·,-6,i,5,·,·
COc1ccc(N2CCN(C(=O)CCC(=O)N3CCOc4ccc(Cl)cc43)CC2)cc1,2,i,378,-14,i,4,·,·
O=C(CC1SC(N2CCOCC2)=NC1=O)Nc1ccc(Cl)cc1 (centres undefined),·,·,·,2,i,-2,·,·
COc1ccc2sc3c(=O)[nH]c4ccccc4c3c2c1,1,i,234,2,+,-5,i,0
CCCCc1c(CCC)c(=N)c2ccccc2n1C,3,i,398,5,i,-2,i,0
CCOC(=O)C1CCN(C(=O)CCc2nnc3ccc(NCc4ccco4)nn23)CC1,1,i,306,17,+,5,i,1
Cc1noc(C)c1S(=O)(=O)N1CCN(c2ccccc2Cl)CC1,·,·,·,2,i,-3,·,·
CCN(CCn1cccn1)C(=O)c1ccc(OC2CCN(C(=O)CCOC)CC2)cc1,·,·,·,24,i,-4,·,·
CCOCCCn1c(=S)[nH]c2cc(C(=O)NCc3ccc(F)cc3)ccc2c1=O,1,i,151,-10,?,-2,·,·
CC(C)CC(NC(=O)CC12CC3CC(CC(C3)C1)C2)C(=O)NC1=NCCS1 (centres undefined),1,i,135,12,i,2,·,·
CCOC(=O)CSc1nc(N)c(C#N)c(-c2cccs2)c1C#N,1,i,310,3,i,1,·,·
COc1ccc(NC(=O)N2CCCC2C(=O)NCCc2ccccc2)cc1 (centres undefined),0,i,216,2,i,2,i,0
CCN(CC)C(=O)CN1C(=O)C(=O)c2ccccc21,0,i,355,-9,i,-1,i,1
CC(=O)N1CCN(c2nc3ccc(Br)cc3s2)CC1,2,i,154,5,i,5,·,·
COc1cc([C@H]2c3[nH]c4ccccc4c3C[C@H]3C(=O)N4[C@@H](c5cc(OC)c(OC)c(OC)c5)c5[nH]c6ccccc6c5C[C@H]4C(=O)N23)cc(OC)c1OC,0,i,131,-11,i,-1,·,·
CCC(C)[C@H](NC(=O)NC1CCCc2ccccc21)C(=O)OC (some centres undefined),0,i,245,-3,i,-1,·,·
CCc1nnc(NS(=O)(=O)c2ccc(NC(=S)NC(=O)c3cccnc3)cc2)s1,1,i,300,6,+,-2,i,1
Cc1ccc(S(=O)(=O)c2ccc(-n3nc(C)cc3N)cc2)cc1,0,i,145,1,i,3,·,·
CC1=C(C(=O)N(C)C)CC(CC(=O)NC2CCCCC2)C(=O)N1Cc1ccccc1 (centres undefined),·,·,·,-9,i,-2,·,·
O=C(c1cccs1)N1CCN(Cc2ccccc2[N+](=O)[O-])CC1,0,i,578,8,?,0,·,·
Cn1c(SCC(=O)O)nnc1C1CCCCC1,1,i,367,7,+,3,i,0
Cc1oc(C(C)(C)C)cc1C(=O)Nc1ccc(N2CCOCC2)cc1,0,i,572,-5,i,-2,·,·
S=C(Nc1ccc(Cc2ccncc2)cc1)Nc1cccc(Cl)c1,0,i,468,2,i,2,·,·
Cc1ccc(S(=O)(=O)c2c(N)n(CCCN(C)C)c3nc4ccccc4nc23)cc1,1,i,268,-14,i,-1,·,·
COCCn1ccc2c(OCC(=O)Nc3cc(OC)ccc3OC)cccc2c1=O,3,i,593,1,+,-1,i,0
OC1CCN(C(=S)Nc2ccc(Nc3ccccc3)cc2)CC1,0,i,38,5,i,0,·,·
Cc1c(C(=O)Nc2ccc3c(c2)OCCO3)cnn1C,0,i,418,-13,i,0,·,·
